Results published in ChEMBL document CHEMBL6083205, “A comprehensive apoptotic assessment of niloticin in cervical cancer cells: a tirucallane-type triterpenoid from Aphanamixis polystachya (Wall.) Parker” (RSC Med Chem, 2024).

Tested on: HeLa
Assay: Antiproliferative activity against human HeLa cells assessed as inhibition of cell growth incubated for 24 hrs by MTT assay
Assay type: functional, cell-based
How it was run: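 Cells kept in DMEM with 10% FBS and 1% antibiotic-antimycotic at 37 °C and 5% CO2. Seeded at 8 × 10^3 cells per 100 μL and left 24 h, then exposed 24 h to 5, 10, 20, 50 or 100 μM. MTT at 0.5 mg/mL in HBSS was added for 2–4 h at 37 °C in the dark. Formazan was dissolved in DMSO, A570 was read, and IC50 was derived.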

Row | SMILES | IC50 [µM]
1 | C[C@@H](C[C@@H](O)[C@H](O)C(C)(C)O)[C@@H]1CC[C@]2(C)C3=CC[C@H]4C(C)(C)[C@H](O)CC[C@]4(C)[C@H]3CC[C@@]12C | > 100
2 | C=C(C)[C@@H](O)[C@H](O)C[C@H](C)[C@@H]1CC[C@]2(C)C3=CC[C@H]4C(C)(C)C(=O)CC[C@]4(C)[C@H]3CC[C@@]12C | > 100
3 | C[C@@H](C[C@@H](O)[C@@H](O)C(C)(C)O)[C@@H]1CC[C@]2(C)C3=CC[C@H]4C(C)(C)C(=O)CC[C@]4(C)[C@H]3CC[C@@]12C | 51.9
